Values after ≈ are worked out from the molar mass of the structure shown.
Experiments:
Type in all cases: functional
[1] = tested on: Candida dubliniensis; assay: Antifungal activity against Candida dubliniensis 10035 after 48 hrs; conditions: Candida dubliniensis, 10035, 48 h
Outline: (§1)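 CLSI M27-A3 broth microdilution. Yeast inoculum was adjusted with a hemocytometer. MIC was read at 24 h or 48 h as the lowest concentration giving 50% growth inhibition.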

[2] = tested on: Candida dubliniensis; assay: Antifungal activity against Candida dubliniensis 10035 after 24 hrs; conditions: Candida dubliniensis, 10035, 24 h; outline: as §1
[3] = tested on: Candida dubliniensis; assay: Antifungal activity against Candida dubliniensis 10034 after 24 hrs; conditions: Candida dubliniensis, 10034, 24 h; outline: as §1
[4] = tested on: Candida dubliniensis; assay: Antifungal activity against Candida dubliniensis 10034 assessed as compound concentration at which paradoxical growth of observed after 24 hrs
Outline: (§2)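 In the same broth dilution (CLSI M27-A3) tests, read at 24 or 48 h, this is the range of drug concentrations over which paradoxical growth appeared. It was not set when growth occurred across the whole tested range (trailing).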

[5] = tested on: Candida dubliniensis; assay: Antifungal activity against Candida dubliniensis 9456 assessed as compound concentration at which paradoxical growth of observed after 24 hrs; outline: as §2
[6] = tested on: Candida dubliniensis; assay: Antifungal activity against Candida dubliniensis 10035 by hemocytometry
Outline: (§3)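 Minimal fungicidal concentration from the broth dilution test, defined as the lowest drug level giving ≥99.9% reduction in CFU/ml. Inocula were adjusted by hemocytometer.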

[7] = tested on: Candida dubliniensis; assay: Antifungal activity against Candida dubliniensis 9453 after 48 hrs; conditions: Candida dubliniensis, 9453, 48 h; outline: as §1
[8] = tested on: Candida dubliniensis; assay: Antifungal activity against Candida dubliniensis 9453 after 24 hrs; conditions: Candida dubliniensis, 9453, 24 h; outline: as §1
[9] = tested on: Candida dubliniensis; assay: Antifungal activity against Candida dubliniensis 10033 by hemocytometry; outline: as §3
[10] = tested on: Candida dubliniensis; assay: Antifungal activity against Candida dubliniensis FMR 10032 infected in OF1 mouse assessed as fungal count in spleen at 10 mg/kg/day, iv […]
Outline: (§4)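 Immunocompetent male OF1 mice, 10 per group, were challenged i.v. with 1.5 × 10^7 CFU. Drug was given i.v. once daily at 1 or 10 mg/kg for 3 days, starting 24 h post-challenge; controls were untreated. Mice were killed 1 day after the last dose. Kidneys and spleen were homogenized in saline, serial 10-fold dilutions were plated on Sabouraud agar at 35°C for 3 days, and mean log10 CFU was reported.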

[11] = tested on: Candida dubliniensis; assay: Antifungal activity against Candida dubliniensis FMR 10032 infected in immunosuppressed OF1 mouse assessed as fungal count in spleen at 1 mg/kg/day, iv […]
Outline: (§5)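 Male OF1 mice, 10 per group, were immunosuppressed on infection day with cyclophosphamide 200 mg/kg i.p. plus 5-fluorouracil 150 mg/kg i.v., then challenged i.v. with 1.5 × 10^5 CFU. Drug was given at 1 mg/kg i.v. once daily for 5 days, starting 24 h after challenge. One day after treatment ended, kidney and spleen homogenates were plated in 10-fold dilutions on Sabouraud agar (35°C, 3 days) and mean log10 CFU was reported.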

[12] = tested on: Candida dubliniensis; assay: Antifungal activity against Candida dubliniensis 9456 after 24 hrs; conditions: Candida dubliniensis, 9456, 24 h; outline: as §1
[13] = tested on: Candida dubliniensis; assay: Antifungal activity against Candida dubliniensis FMR 10032 infected in OF1 mouse assessed as fungal count in spleen at 1 mg/kg/day, iv […]; outline: as §4
[14] = tested on: Candida dubliniensis; assay: Antifungal activity against Candida dubliniensis 10031 assessed as compound concentration at which paradoxical growth of observed after 24 hrs; outline: as §2
[15] = tested on: Candida dubliniensis; assay: Antifungal activity against Candida dubliniensis FMR 10032 infected in OF1 mouse assessed as fungal count in kidney at 1 mg/kg/day, iv […]; outline: as §4
[16] = tested on: Candida dubliniensis; assay: Antifungal activity against Candida dubliniensis 10034 after 48 hrs; conditions: Candida dubliniensis, 10034, 48 h; outline: as §1
[17] = tested on: Candida dubliniensis; assay: Antifungal activity against Candida dubliniensis FMR 10032 infected in immunosuppressed OF1 mouse assessed as fungal count in kidney at 1 mg/kg/day, iv […]; outline: as §5
[18] = tested on: Candida dubliniensis; assay: Antifungal activity against Candida dubliniensis 9453 assessed as compound concentration at which paradoxical growth of observed after 24 hrs; outline: as §2
[19] = tested on: Candida dubliniensis; assay: Antifungal activity against Candida dubliniensis 9453 by hemocytometry; outline: as §3
[20] = tested on: Candida dubliniensis; assay: Antifungal activity against Candida dubliniensis 10032 after 24 hrs; conditions: Candida dubliniensis, 10032, 24 h; outline: as §1
[21] = tested on: Candida dubliniensis; assay: Antifungal activity against Candida dubliniensis 10033 after 24 hrs; conditions: Candida dubliniensis, 10033, 24 h; outline: as §1
[22] = tested on: Candida dubliniensis; assay: Antifungal activity against Candida dubliniensis FMR 10034 infected in immunosuppressed OF1 mouse assessed as fungal count in kidney at 1 mg/kg/day, iv […]; outline: as §5
[23] = tested on: Candida dubliniensis; assay: Antifungal activity against Candida dubliniensis 10034 by hemocytometry; outline: as §3
[24] = tested on: Candida dubliniensis; assay: Antifungal activity against Candida dubliniensis 10033 assessed as compound concentration at which paradoxical growth of observed after 24 hrs; outline: as §2
[25] = tested on: Candida dubliniensis; assay: Antifungal activity against Candida dubliniensis 10032 by hemocytometry; outline: as §3
[26] = tested on: Candida dubliniensis; assay: Antifungal activity against Candida dubliniensis 9456 after 48 hrs; conditions: Candida dubliniensis, 9456, 48 h; outline: as §1
[27] = tested on: Candida dubliniensis; assay: Antifungal activity against Candida dubliniensis 10034 assessed as compound concentration at which paradoxical growth of observed after 48 hrs; outline: as §2
[28] = tested on: Candida dubliniensis; assay: Antifungal activity against Candida dubliniensis FMR 10032 infected in OF1 mouse assessed as fungal count in kidney at 10 mg/kg/day, iv […]; outline: as §4
[29] = tested on: Candida dubliniensis; assay: Antifungal activity against Candida dubliniensis FMR 10034 infected in OF1 mouse assessed as fungal count in spleen at 1 mg/kg/day, iv […]; outline: as §4
[30] = tested on: Candida dubliniensis; assay: Antifungal activity against Candida dubliniensis 10033 after 48 hrs; conditions: Candida dubliniensis, 10033, 48 h; outline: as §1
[31] = tested on: Candida dubliniensis; assay: Antifungal activity against Candida dubliniensis FMR 10034 infected in OF1 mouse assessed as fungal count in kidney at 1 mg/kg/day, iv […]; outline: as §4
[32] = tested on: Candida dubliniensis; assay: Antifungal activity against Candida dubliniensis 9456 by hemocytometry; outline: as §3
[33] = tested on: Candida dubliniensis; assay: Antifungal activity against Candida dubliniensis 10031 after 24 hrs; conditions: Candida dubliniensis, 10031, 24 h; outline: as §1
[34] = tested on: Candida dubliniensis; assay: Antifungal activity against Candida dubliniensis FMR 10034 infected in OF1 mouse assessed as fungal count in kidney at 10 mg/kg/day, iv […]; outline: as §4
[35] = tested on: Candida dubliniensis; assay: Antifungal activity against Candida dubliniensis 10035 assessed as compound concentration at which paradoxical growth of observed after 48 hrs; outline: as §2
[36] = tested on: Candida dubliniensis; assay: Antifungal activity against Candida dubliniensis 10033 assessed as compound concentration at which paradoxical growth of observed after 48 hrs
Outline: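 Broth dilution susceptibility testing of yeasts per CLSI reference method M27-A3, with inocula adjusted by hemocytometer count. Wells were read at 24 and 48 h. The paradoxical growth range is the span of drug concentrations (μg/ml) over which growth reappeared above the inhibitory concentration. Where growth occurred across the entire concentration range (trailing), no range was determined.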

[37] = tested on: Candida dubliniensis; assay: Antifungal activity against Candida dubliniensis 10031 after 48 hrs; conditions: Candida dubliniensis, 10031, 48 h; outline: as §1
[38] = tested on: Candida dubliniensis; assay: Antifungal activity against Candida dubliniensis FMR 10034 infected in OF1 mouse assessed as fungal count in spleen at 10 mg/kg/day, iv […]; outline: as §4
[39] = tested on: Candida dubliniensis; assay: Antifungal activity against Candida dubliniensis FMR 10034 infected in immunosuppressed OF1 mouse assessed as fungal count in spleen at 1 mg/kg/day, iv […]; outline: as §5
[40] = tested on: Candida dubliniensis; assay: Antifungal activity against Candida dubliniensis 10031 by hemocytometry; outline: as §3
[41] = tested on: Candida dubliniensis; assay: Antifungal activity against Candida dubliniensis 10032 after 48 hrs; conditions: Candida dubliniensis, 10032, 48 h; outline: as §1

MIC50 [1]: 0.06 mg/L (≈ 0.0549 µM)
MIC50 [2]: 0.06 mg/L (≈ 0.0549 µM)
MIC50 [3]: 0.125 mg/L (≈ 0.114 µM)
MIC50 [7]: 0.25 mg/L (≈ 0.229 µM)
MIC50 [8]: 0.25 mg/L (≈ 0.229 µM)
MIC50 [12]: 0.25 mg/L (≈ 0.229 µM)
MIC50 [16]: 0.25 mg/L (≈ 0.229 µM)
MIC50 [20]: 0.06 mg/L (≈ 0.0549 µM)
MIC50 [21]: 0.25 mg/L (≈ 0.229 µM)
MIC50 [26]: 0.25 mg/L (≈ 0.229 µM)
MIC50 [30]: 0.25 mg/L (≈ 0.229 µM)
MIC50 [33]: 0.125 mg/L (≈ 0.114 µM)
MIC50 [37]: 0.25 mg/L (≈ 0.229 µM)
MIC50 [41]: 0.06 mg/L (≈ 0.0549 µM)
Structure (SMILES): CC[C@H](C)C[C@H](C)CCCCCCCCC(=O)N[C@H]1C[C@@H](O)[C@@H](NCCN)NC(=O)[C@@H]2[C@@H](O)CCN2C(=O)[C@H]([C@H](O)CCN)NC(=O)[C@H]([C@H](O)[C@@H](O)c2ccc(O)cc2)NC(=O)[C@@H]2C[C@@H](O)CN2C(=O)[C@H]([C@@H](C)O)NC1=O [CASPOFUNGIN]
Activity [4]: 16 µg/mL
Activity [5]: 8 µg/mL
MFC [6]: 0.5 mg/L (≈ 0.457 µM)
MFC [9]: > 16 mg/L
log10cfu [10]: 3.38
log10cfu [11]: 1.26
log10cfu [13]: 3.56
Activity [14]: 8 µg/mL
log10cfu [15]: 3.41
log10cfu [17]: 1.77
Activity [18]: 8 µg/mL
MFC [19]: > 16 mg/L
log10cfu [22]: 3.39
MFC [23]: > 16 mg/L
Activity [24]: 8 µg/mL
MFC [25]: 4 mg/L (≈ 3.66 µM)
Activity [27]: 1 µg/mL
log10cfu [28]: 3.08
log10cfu [29]: 4.21
log10cfu [31]: 4.5
MFC [32]: > 16 mg/L
log10cfu [34]: 4.09
Activity [35]: 8 µg/mL
Activity [36]: 2 µg/mL
log10cfu [38]: 3.89
log10cfu [39]: 2.08
MFC [40]: > 16 mg/L
